Calls of active or inactive are those of the source. No cut-off for these calls is given here.
Assays:
Type in all cases: functional
[1] = system: Leishmania donovani; experiment: Antileishmanial activity against Leishmania donovani MHOM/IN/80/DD8 promastigote forms harboring luciferase gene at 50 uM after 72 hrs by Steady-Glo reagent based luminescence assay relative to control; conditions: MHOM/IN/80/DD8, 72 h, read-out: GI
Outline: (§1)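 Exponential-phase Dd8-Luc promastigotes at 1×10^6/mL in M199 with 10% FBS, 24 °C, given 50 and 25 µM for 72 h. Vehicle 0.1% DMSO. Steady-Glo added 1:1, luminescence (RLU) read. IC50 from four-parameter Hill regression, derived only where inhibition exceeded 90%. Means of at least three independent experiments.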

[2] = system: Leishmania donovani; experiment: Antileishmanial activity against Leishmania donovani MHOM/IN/80/DD8 amastigote forms harboring luciferase gene infected in mouse J774 cells at 25 uM after 72 hrs by Steady-Glo reagent based luminescence assay relative to control; conditions: for inhibition of growth at 25 µM: MHOM/IN/80/DD8, J774, 72 h, read-out: GI
Outline: (§2)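 Stationary-phase luciferase-expressing Dd8 promastigotes infected into J774 macrophages (4×10^4/mL seeded, 24 h, 37 °C, 5% CO2) at 1:8 macrophage:parasite for 24 h. Non-internalised parasites washed off. Compounds added at 50 and 25 µM in RPMI/10% FBS for 72 h. Lysis with Steady-Glo luciferin reagent plus PBS, luminescence read. Inhibition relative to untreated infected controls.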

[3] = system: Leishmania donovani; experiment: Antileishmanial activity against Leishmania donovani MHOM/IN/80/DD8 promastigote forms harboring luciferase gene at 25 uM after 72 hrs by Steady-Glo reagent based luminescence assay relative to control; conditions: MHOM/IN/80/DD8, 72 h, read-out: GI; outline: as §1
[4] = system: Leishmania donovani; experiment: Antileishmanial activity against Leishmania donovani MHOM/IN/80/DD8 amastigote forms harboring luciferase gene infected in mouse J774 cells at 50 uM after 72 hrs by Steady-Glo reagent based luminescence assay relative to control; conditions: for inhibition of growth at 50 µM: MHOM/IN/80/DD8, J774, 72 h, read-out: GI; outline: as §2

| Structure (SMILES) | inhibition of growth at 50 µM [1] | inhibition of growth at 25 µM [2] | inhibition of growth at 25 µM [3] | inhibition of growth at 50 µM [4] | growth inhibition (GI) [2] | growth inhibition (GI) [4] |
| --- | --- | --- | --- | --- | --- | --- |
| COc1ccc(-c2c3c(nc4c2c(-c2c[nH]c5ccccc25)nn4-c2ccc(Cl)c(Cl)c2)CCC3=O)cc1OC | 81.1% | 20.8% | 52.4% | 34.3% | – | – |
| COc1ccc(-c2c3c(nc4c2c(-c2c[nH]c5ccccc25)nn4-c2ccc(Cl)cc2)CC(C)(C)CC3=O)cc1 | 52% | – | 44.3% | – | inactive | inactive |
| COc1cc(C2C3=C(CC(C)(C)CC3=O)Nc3c2c(-c2c[nH]c4ccccc24)nn3-c2ccc(Cl)cc2)cc(OC)c1OC (stereo not drawn) | 86.7% | 23.6% | 79.3% | 28.2% | – | – |
| COc1cc(C2C3=C(CCC3=O)Nc3c2c(-c2c[nH]c4ccccc24)nn3-c2ccc(F)cc2)cc(OC)c1O (stereo not drawn) | 66.9% | – | 56.5% | – | inactive | inactive |
| CC1(C)CC(=O)C2=C(C1)Nc1c(c(-c3c[nH]c4ccccc34)nn1-c1ccc(Cl)cc1)C2c1cccs1 (stereo not drawn) | 86.5% | 43.8% | 82.5% | 51.7% | – | – |
| COc1ccc(-c2c3c(nc4c2c(-c2c[nH]c5ccccc25)nn4-c2ccc(Cl)cc2)-c2ccccc2C3=O)cc1 | 33.4% | – | 27.5% | – | inactive | inactive |
| CC1(C)CC(=O)c2c(nc3c(c(-c4c[nH]c5ccccc45)nn3-c3ccc(F)cc3)c2-c2ccc(Cl)cc2)C1 | 68.6% | – | 61.3% | – | inactive | inactive |
| COc1ccc(-c2c3c(nc4c2c(-c2c[nH]c5ccccc25)nn4-c2ccc(Cl)cc2)CC(C)(C)CC3=O)c(OC)c1OC | 54.3% | – | 40.2% | – | inactive | inactive |
| CC1(C)CC(=O)c2c(nc3c(c(-c4c[nH]c5ccccc45)nn3-c3ccc(Cl)cc3)c2-c2ccc(Cl)cc2)C1 | 67.4% | – | 56.7% | – | inactive | inactive |
| COc1ccc(OC)c(-c2c3c(nc4c2c(-c2c[nH]c5ccccc25)nn4-c2ccc(F)cc2)CC(C)(C)CC3=O)c1 | 90.3% | 22.4% | 84.1% | 27.9% | – | – |
| O=C1C2=C(Nc3c(c(-c4c[nH]c5ccccc45)nn3-c3ccc(F)cc3)C2c2ccc(Cl)cc2)c2ccccc21 (stereo not drawn) | 68.3% | – | 54.2% | – | inactive | inactive |
| COc1cc(-c2c3c(nc4c2c(-c2c[nH]c5ccccc25)nn4-c2ccc(Cl)cc2)-c2ccccc2C3=O)cc(OC)c1OC | 41.1% | – | 28.3% | – | inactive | inactive |
| COc1ccc(C2C3=C(CC(C)(C)CC3=O)Nc3c2c(-c2c[nH]c4ccccc24)nn3-c2ccc(Cl)c(Cl)c2)cc1OC (stereo not drawn) | 59.5% | – | 52.3% | – | inactive | inactive |
| O=C1C2=C(Nc3c(c(-c4c[nH]c5ccccc45)nn3-c3ccc(Cl)cc3)C2c2ccc(Cl)cc2)c2ccccc21 (stereo not drawn) | 62.4% | – | 49.1% | – | inactive | inactive |
| CC1(C)CC(=O)c2c(nc3c(c(-c4c[nH]c5ccccc45)nn3-c3ccc(Cl)cc3)c2-c2ccc(Cl)cc2Cl)C1 | 40.6% | – | 35.7% | – | inactive | inactive |
| O=C1C2=C(Nc3c(c(-c4c[nH]c5ccccc45)nn3-c3ccc(Cl)cc3)C2c2cccs2)c2ccccc21 (stereo not drawn) | 69.2% | – | 65.3% | – | inactive | inactive |

| Structure (SMILES) | inhibition of growth at 50 µM [1] | inhibition of growth at 25 µM [2] | inhibition of growth at 25 µM [3] | inhibition of growth at 50 µM [4] | growth inhibition (GI) [2] | growth inhibition (GI) [4] |
| --- | --- | --- | --- | --- | --- | --- |
| COc1ccc(OC)c(-c2c3c(nc4c2c(-c2c[nH]c5ccccc25)nn4-c2ccc(Cl)c(Cl)c2)CC(C)(C)CC3=O)c1 | 51.8% | 24.6% | 41.3% | 41.3% | – | – |
| COc1ccc(OC)c(-c2c3c(nc4c2c(-c2c[nH]c5ccccc25)nn4-c2ccc(Cl)cc2)CC(C)(C)CC3=O)c1 | 69.6% | – | 50.7% | – | inactive | inactive |
| COc1cc(C2C3=C(CCC3=O)Nc3c2c(-c2c[nH]c4ccccc24)nn3-c2ccc(Cl)cc2)cc(OC)c1OC (stereo not drawn) | 81.2% | 45.2% | 78.4% | 59.6% | – | – |
| CC1(C)CC(=O)c2c(nc3c(c(-c4c[nH]c5ccccc45)nn3-c3ccc(F)cc3)c2-c2ccc(Cl)cc2Cl)C1 | 48.4% | – | 44.6% | – | inactive | inactive |
| CC1(C)CC(=O)C2=C(C1)Nc1c(c(-c3c[nH]c4ccccc34)nn1-c1ccc(Cl)cc1)C2c1ccc(Cl)cc1 (stereo not drawn) | 65.4% | – | 62.5% | – | inactive | inactive |
| COc1cc(C2C3=C(CCC3=O)Nc3c2c(-c2c[nH]c4ccccc24)nn3-c2ccc(Cl)cc2)cc(OC)c1O (stereo not drawn) | 89.6% | 25.2% | 79.1% | 30.7% | – | – |
| COc1ccc(OC)c(-c2c3c(nc4c2c(-c2c[nH]c5ccccc25)nn4-c2ccc(Cl)cc2)CCC3=O)c1 | 67.2% | – | 61.2% | – | inactive | inactive |
| COc1ccc(OC)c(-c2c3c(nc4c2c(-c2c[nH]c5ccccc25)nn4-c2ccc(F)cc2)-c2ccccc2C3=O)c1 | 58.3% | – | 49.8% | – | inactive | inactive |
| COc1cc(-c2c3c(nc4c2c(-c2c[nH]c5ccccc25)nn4-c2ccc(Cl)cc2)CCC3=O)cc(OC)c1OC | 72.3% | – | 66.8% | – | inactive | inactive |
| CC1(C)CC(=O)C2=C(C1)Nc1c(c(-c3c[nH]c4ccccc34)nn1-c1ccc(F)cc1)C2c1ccc(Cl)cc1 (stereo not drawn) | 65.3% | – | 54.3% | – | inactive | inactive |
| COc1ccc(-c2c3c(nc4c2c(-c2c[nH]c5ccccc25)nn4-c2ccc(Cl)cc2)-c2ccccc2C3=O)c(OC)c1OC | 63.4% | – | 52.6% | – | inactive | inactive |
| COc1ccc(OC)c(C2C3=C(CCC3=O)Nc3c2c(-c2c[nH]c4ccccc24)nn3-c2ccc(Cl)cc2)c1 (stereo not drawn) | 93.2% | 37.3% | 85.5% | 42.6% | – | – |
| COc1ccc(OC)c(-c2c3c(nc4c2c(-c2c[nH]c5ccccc25)nn4-c2ccc(Cl)cc2)-c2ccccc2C3=O)c1 | 53.6% | – | 44.6% | – | inactive | inactive |
| COc1cc(-c2c3c(nc4c2c(-c2c[nH]c5ccccc25)nn4-c2ccc(Cl)cc2)CC(C)(C)CC3=O)cc(OC)c1OC | 68.6% | – | 59.1% | – | inactive | inactive |
| COc1ccc(C2C3=C(Nc4c2c(-c2c[nH]c5ccccc25)nn4-c2ccc(Cl)cc2)c2ccccc2C3=O)c(OC)c1OC (stereo not drawn) | 67.4% | – | 64.2% | – | inactive | inactive |
| COc1ccc(-c2c3c(nc4c2c(-c2c[nH]c5ccccc25)nn4-c2ccc(Cl)c(Cl)c2)CC(C)(C)CC3=O)cc1OC | 74.1% | – | 59.4% | – | inactive | inactive |
